The values that follow come from ChEMBL document CHEMBL6092204, “Synthesis of pyridyl pyrimidine hedgehog signaling pathway inhibitors and their antitumor activity in human pancreatic cancer” (Eur J Med Chem, 2024).

Calls of active or inactive are those of the source. The calls are words filed in the database; no cut-off is given here.

Series [1] deals with PANC-1. Briefly: Inhibition of Hh signaling pathway in human PANC-1 cells assessed as reduction in Gli1 level incubated for 48 hrs by Western blot analysis. The class given is cell-based. Particulars: dose 2.5-10 µM. The method, boiled down:
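Cells were treated in 6-well plates for 48 h, lysed by sonication in RIPA with PMSF, and quantified by BCA. 20-30 μg protein was run on 6-12% gradient SDS-PAGE and transferred to PVDF. Membranes were blocked 2 h at room temperature, probed with anti-Gli1 overnight at 4 °C and secondary 1.5 h at room temperature, then developed by ECL. Densitometry was normalised to β-actin; three separate experiments.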
On the technique in general: Immunoblotting shows a protein as a band on a membrane.

The test system of series [2] is BXPC-3. Description: Induction of cell cycle arrest in human BXPC-3 cells assessed as accumulation at G2 phase at 5 uM incubated for 48 hrs by PI/RNase staining based flow cytometry (reference value: 8.15 %). The class given is functional. Background: Flow cytometry measures light scatter and fluorescence of single cells or particles in a stream.
Series [3] concerns PANC-1. Briefly: Induction of apoptosis in human PANC-1 cells assessed as early apoptotic cells at 8 uM incubated for 48 hrs by Annexin V-FITC/PI staining based flow cytometry (reference value: 1.88 %). It is filed as functional.
Series [4] deals with BXPC-3. Briefly: Inhibition of Hh signaling pathway in human BXPC-3 cells assessed as reduction in Gli1 mRNA level incubated for 48 hrs by qRT-PCR analysis. The class given is cell-based. Particulars: dose 2.5-10 µM. The method, boiled down:
(§1)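 Total RNA was extracted by column kit after 48 h treatment and checked spectrophotometrically. Gli1 and Ptch1 transcripts were quantified by real-time RT-qPCR with GAPDH as internal control. Results are fold change relative to the untreated group; three separate experiments.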

The subject of series [5] is PANC-1. Briefly: Induction of cell cycle arrest in human PANC-1 cells assessed as accumulation at S phase at 2.5 uM incubated for 48 hrs by PI/RNase staining based flow cytometry (reference value: 7.58 %). It is filed as functional.
Series [6] has as its system PANC-1. Briefly: Inhibition of cell migration in human PANC-1 cells incubated for 48 hrs by crystal violet staining based transwell assay. The note with it: dose 2.5-10 µM. It is filed as functional. The method, boiled down:
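Cells at 1.5×10^5 cells/mL in serum-free medium containing drug were added to the upper Transwell chamber (200 μL), with medium containing 10% FBS below. After 48 h, non-migrated cells were swabbed off. Inserts were fixed in 4% paraformaldehyde for 15-20 min and stained with 0.5% crystal violet. Cells were counted in four random fields at 100×; n = 3.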

The subject of series [7] is PANC-1. Description: Induction of cell cycle arrest in human PANC-1 cells assessed as accumulation at G2 phase at 2.5 uM incubated for 48 hrs by PI/RNase staining based flow cytometry (reference value: 5.83 %). It is filed as functional.
Series [8] has as its system BXPC-3. Briefly: Induction of apoptosis in human BXPC-3 cells assessed as late apoptotic cells at 2.5 uM incubated for 48 hrs by Annexin V-FITC/PI staining based flow cytometry (reference value: 6.72 %). It is filed as functional.
Series [9] is described as follows: Toxicity in BALB/c nude mouse xenografted with human BxPC-3 cells assessed as tissue fibrosis in heart at 5 to 15 mg/kg, ip qd for 21 days by H and E staining based analysis. Particulars: in vivo, 504 h. A general note: A xenograft is tissue or cells of one species grown in another, often human tumour cells in immunodeficient mice.
For series [10], the system named is PANC-1. Briefly: Induction of apoptosis in human PANC-1 cells assessed as necrotic cells at 8 uM incubated for 48 hrs by Annexin V-FITC/PI staining based flow cytometry (reference value: 2.24 %). It is filed as functional.
Series [11] can be described thus: Toxicity in BALB/c nude mouse xenografted with human BxPC-3 cells assessed as necrosis in liver at 5 to 15 mg/kg, ip qd for 21 days by H and E staining based analysis. Particulars: in vivo, 504 h.
A short description of series [12]: Toxicity in BALB/c nude mouse xenografted with human BxPC-3 cells assessed as inflammatory infiltration in kidneys at 5 to 15 mg/kg, ip qd for 21 days by H and E staining based analysis. The note with it: in vivo, 504 h.
The nature of series [13]: Toxicity in BALB/c nude mouse xenografted with human BxPC-3 cells assessed as necrosis in heart at 5 to 15 mg/kg, ip qd for 21 days by H and E staining based analysis. The note with it: in vivo, 504 h.
In series [14] the test system is BXPC-3. Description: Induction of cell cycle arrest in human BXPC-3 cells assessed as accumulation at S phase at 10 uM incubated for 48 hrs by PI/RNase staining based flow cytometry (reference value: 8.18 %). The class given is functional.
Series [15] has as its system BXPC-3. Briefly: Antiproliferative activity against human BXPC-3 cells assessed as inhibition of cell viability incubated for 48 hrs by MTT assay. It is filed as functional, cell-based. The note with it: BXPC-3, 48 h. The method, boiled down:
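Cells in log phase were seeded at 8,000-10,000/well and allowed to adhere overnight at 37 °C, 5% CO2. Compound from DMSO stock, diluted in medium, was applied for 48 h; controls got drug-free medium, blanks held medium only. MTT (5 mg/mL stock) 4 h, formazan dissolved in DMSO, A490 read. Viability was blank-corrected against untreated cells; IC50 came from a fitted curve; three separate experiments.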

Series [16] has as its system BXPC-3. Briefly: Induction of apoptosis in human BXPC-3 cells assessed as late apoptotic cells at 5 uM incubated for 48 hrs by Annexin V-FITC/PI staining based flow cytometry (reference value: 6.72 %). The class given is functional.
Series [17] deals with Protein smoothened (Homo sapiens) (UniProt Q99835). Briefly: Antagonist activity at Smo (unknown origin) transfected in HEK293T cells incubated for 2 hrs by BODIPY-Cyclopamine based competitive binding assay. The note with it: filed as antagonist, dose 10-50 nM. The class given is cell-based. The method, boiled down: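 […] cells stably transfected with a Smo plasmid, with expression confirmed by Western blot. Cells (2×10^4/well) were grown 24 h in poly-L-lysine-coated wells, then fixed with 4% paraformaldehyde and DAPI-stained. BODIPY-cyclopamine (100 nM) was added together with test compound for 2 h. Green fluorescence was imaged by fluorescence microscopy.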
Chain of Protein smoothened (Homo sapiens) (Q99835 whole entry): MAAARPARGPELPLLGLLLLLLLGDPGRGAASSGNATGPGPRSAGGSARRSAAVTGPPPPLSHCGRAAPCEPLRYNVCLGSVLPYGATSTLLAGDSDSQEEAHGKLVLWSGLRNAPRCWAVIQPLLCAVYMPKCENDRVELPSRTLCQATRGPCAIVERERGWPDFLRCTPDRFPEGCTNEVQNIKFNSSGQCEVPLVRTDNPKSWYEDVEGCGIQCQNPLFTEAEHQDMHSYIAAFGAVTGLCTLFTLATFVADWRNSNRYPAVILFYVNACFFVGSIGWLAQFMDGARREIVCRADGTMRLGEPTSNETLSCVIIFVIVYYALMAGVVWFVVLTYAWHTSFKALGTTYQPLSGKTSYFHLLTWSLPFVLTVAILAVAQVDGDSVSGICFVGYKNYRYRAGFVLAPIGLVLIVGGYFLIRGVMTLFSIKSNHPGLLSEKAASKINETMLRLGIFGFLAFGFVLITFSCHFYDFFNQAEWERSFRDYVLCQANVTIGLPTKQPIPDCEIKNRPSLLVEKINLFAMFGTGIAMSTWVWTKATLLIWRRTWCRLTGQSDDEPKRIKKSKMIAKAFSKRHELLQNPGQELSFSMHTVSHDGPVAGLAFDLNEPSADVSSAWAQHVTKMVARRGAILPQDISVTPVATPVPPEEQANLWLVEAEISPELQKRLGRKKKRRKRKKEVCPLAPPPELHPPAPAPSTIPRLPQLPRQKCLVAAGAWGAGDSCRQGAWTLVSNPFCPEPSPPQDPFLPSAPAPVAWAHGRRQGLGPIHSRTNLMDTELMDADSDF

Series [18] has as its system PANC-1. Briefly: Induction of apoptosis in human PANC-1 cells assessed as late apoptotic cells at 10 uM incubated for 48 hrs by Annexin V-FITC/PI staining based flow cytometry (reference value: 2.74 %). It is filed as functional.
Series [19] has as its system PANC-1. Briefly: Induction of cell cycle arrest in human PANC-1 cells assessed as accumulation at G2 phase at 10 uM incubated for 48 hrs by PI/RNase staining based flow cytometry (reference value: 5.83 %). It is filed as functional.
Series [20] has as its system PANC-1. Briefly: Induction of apoptosis in human PANC-1 cells assessed as early apoptotic cells at 5 uM incubated for 48 hrs by Annexin V-FITC/PI staining based flow cytometry (reference value: 1.88 %). The class given is functional.
For series [21], the system named is PANC-1. Briefly: Inhibition of Hh signaling pathway in human PANC-1 cells assessed as reduction in Ptch1 mRNA level incubated for 48 hrs by qRT-PCR analysis. The class given is cell-based. The method, boiled down:
as §1

Series [22] relates to PANC-1. Description: Induction of apoptosis in human PANC-1 cells assessed as viable cells at 2.5 uM incubated for 48 hrs by Annexin V-FITC/PI staining based flow cytometry (reference value: 93.2 %). The class given is functional. The note with it: read-out: Activity.
Series [23] concerns BxPC-3. Briefly: Antitumor activity aginst human BxPC-3 cells xenografted in BALB/c nude mouse assessed as tumor growth inhibition at 5 to 15 mg/kg, ip qd for 21 days. The note with it: dose 5-15 mg/kg, time 21.0 day.
Series [24] has as its system BXPC-3. Description: Induction of apoptosis in human BXPC-3 cells assessed as early apoptotic cells at 5 uM incubated for 48 hrs by Annexin V-FITC/PI staining based flow cytometry (reference value: 1.11 %). It is filed as functional.

Turning to `CN(C)Cc1ccc(NC(=O)c2ccc(Nc3nccc(-c4cccnc4)n3)cc2)cc1`, the inhibition entry with PANC-1 [1], in the series with BXPC-3 [4], with PANC-1 [6] and in the series on PANC-1 [21] was “Dose-dependent-effect” each time. The Activity is 12.5% in the series with BXPC-3 [2]; 2.97% in the series on PANC-1 [3]; 7.73% with PANC-1 [5]; 7.2% in the series with PANC-1 [7]; 8.06% in the series on BXPC-3 [8]; “Non-toxic” in series [9]. The Activity in the series on PANC-1 [10] is reported as 2.16%; in [11], “Non-toxic”; in series [12], “Non-toxic”; in [13] it was “Non-toxic”; in the series with BXPC-3 [14], 3.11%; with BXPC-3 [16], 10.8%. The Activity result in series [17] is recorded as “Dose-dependent-effect; Exhibited Fluorescence Quenching Activity Similar To Compound 1”; with PANC-1 [18], 22.3%; with PANC-1 [19] it was 12.2%; in the series with PANC-1 [20], 3.29%; in the series on BXPC-3 [24], 2.71%. Moreover, in the series with BXPC-3 [15], the IC50 (in general, the concentration that gives 50% inhibition) was determined as 3.57 µM. Also, the viability at 2.5 µM with PANC-1 [22] is 90.7%. Further, the inhibition result in the series with BxPC-3 [23] was “Active”.
